Laboratory results from ChEMBL document CHEMBL1629555, “Antimalarial activity of phenylthiazolyl-bearing hydroxamate-based histone deacetylase inhibitors” (Antimicrob Agents Chemother, 2008).
The source made the active and inactive calls. No cut-off for these calls is given here.

What was measured:
Mus musculus = test: Toxicity in Plasmodium berghei-infected mouse assessed as mortality at split dose of 160 mg/kg/day, po for 3 days; assay type: organism-based; parameters: route oral; details: in vivo, 72 h
Plasmodium berghei [1] = test: Antimalarial activity against Plasmodium berghei infected in mouse assessed as parasitemia level at 320 mg/kg/day for 3 days measured on day 3 (reference value: 0.46%); assay type: functional
Summary of the method: (§1)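 Mice were infected ip with 10^6 P. berghei-parasitized erythrocytes. The compound was given orally once daily on days 3, 4 and 5 post-infection in hydroxyethylcellulose-Tween 20 vehicle, alone or together with chloroquine, with 5 mice per dose group. Parasitemia (%) was read on days 3 and 6, and cures were counted as animals cured out of 5.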

Plasmodium berghei [2] = test: Antimalarial activity against Plasmodium berghei infected in mouse assessed as effect on cure rate at 0.32 mg/kg/day for 3 days; assay type: functional, organism-based
Plasmodium berghei [3] = test: Antimalarial activity against Plasmodium berghei infected in mouse assessed as parasitemia level at split dose of 80 mg/kg/day, po for 3 days measured on day 6 relative to control; assay type: functional
Summary of the method: (§2)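 Blood-stage P. berghei model: mice inoculated ip with 10^6 parasitized erythrocytes. Oral treatment for 3 days, with the daily dose split, in hydroxyethylcellulose-Tween 20 vehicle. Day-6 parasitemia expressed as a fraction of control parasitemia.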

Plasmodium falciparum [4] = test: Antimalarial activity against Plasmodium falciparum at 10 nM after 3.5 hrs; assay type: functional, organism-based
Summary of the method: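 Infected erythrocytes were exposed to compound for 3.5 h, washed, and returned to culture. Parasite growth was compared with matched controls after 48 h.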

Plasmodium berghei [5] = test: Antimalarial activity against Plasmodium berghei infected in mouse assessed as effect on cure rate at 12.8 mg/kg/day for 3 days measured on day 6 in presence of 16 mg/kg/day chloroquine; assay type: functional, organism-based; summary of the method: as §1
[6] = Cytotoxicity against mouse RAW264.7 cells by MTT assay; assay type: cell-based; details: read-out: LD50 (the source's name)
Summary of the method: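 LC50 in RAW macrophages was determined by MTT assay, given as the mean of 2–4 experiments with range. Selectivity index = RAW LC50 / lowest P. falciparum IC50.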

[7] = Tmax in ICR mouse at 50 mg/kg/day, sc by LC/MS analysis; assay type: ADME, organism-based; parameters: route subcutaneous; details: in vivo
Summary of the method: (§3)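 Male ICR mice, 8 weeks old, got one 50 mg/kg dose either orally or subcutaneously, with three groups of six mice per route. One mouse per group was killed at 15, 30 and 60 min and at 3, 6 and 24 h. Plasma was deproteinized with 2 volumes of acetonitrile and analysed by LC-MS/MS on a C18 column against 0–500 ng/ml standards, with parent and acid metabolite measured in the same sample. Each six-mouse group was treated as one "animal" and fitted to a two-compartment model. AUC was taken by the linear trapezoidal rule extrapolated to infinity, and Cmax and Tmax were read per "animal".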

Plasmodium falciparum [8] = test: Antimalarial activity against drug-resistant Plasmodium falciparum TM90C2A; assay type: functional, organism-based
Plasmodium berghei [9] = test: Antimalarial activity against Plasmodium berghei infected in mouse assessed as effect on cure rate at 160 mg/kg/day for 3 days; assay type: functional, organism-based; summary of the method: as §1
[10] = molecular target: T1, Histone deacetylase (Plasmodium falciparum 3D7) (UniProt Q7K6A1); test: Inhibition of Plasmodium falciparum 3D7 histone deacetylase infected in human erythrocytes assessed as alteration of histone H3 acetylation after 3.5 hrs by SDS-PAGE; assay type: cell-based
T1 sequence (whole entry): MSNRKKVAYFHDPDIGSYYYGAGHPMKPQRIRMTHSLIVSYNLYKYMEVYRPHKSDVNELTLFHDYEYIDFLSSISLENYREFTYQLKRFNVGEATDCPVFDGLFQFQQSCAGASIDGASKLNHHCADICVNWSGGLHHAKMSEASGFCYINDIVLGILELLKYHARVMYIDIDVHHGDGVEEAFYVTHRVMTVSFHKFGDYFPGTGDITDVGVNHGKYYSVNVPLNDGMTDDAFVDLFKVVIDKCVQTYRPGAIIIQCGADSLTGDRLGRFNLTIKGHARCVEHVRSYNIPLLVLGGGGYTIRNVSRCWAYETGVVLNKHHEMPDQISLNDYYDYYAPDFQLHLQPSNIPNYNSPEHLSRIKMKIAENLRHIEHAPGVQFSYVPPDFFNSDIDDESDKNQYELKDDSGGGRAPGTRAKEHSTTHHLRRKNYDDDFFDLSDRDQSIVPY
Summary of the method: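 About 3 × 10^9 erythrocytes infected with late-trophozoite P. falciparum 3D7 were exposed to compound or to DMSO vehicle for 3.5 h at 37°C, and an untreated sample was taken at the start. Histones were extracted, about 6 × 10^8 parasites were loaded per lane on SDS–15% PAGE, and loading was checked by silver stain. Western blots were probed with anti-tetraacetyl-H4 and anti-diacetyl-H3 antisera and detected by ECL.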

Plasmodium falciparum [11] = test: Antimicrobial activity against Plasmodium falciparum W2 at […] in presence of mefloquine; assay type: functional
Summary of the method: (§4)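 In vitro fixed-ratio isobologram using a SYBR green I fluorescence assay. […] IC50s were standardized and FIC50 and ΣFIC50 calculated by the Berenbaum method. Reported as the average ΣFIC across dilutions or the average maximum ΣFIC, from at least 2 experiments.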

Plasmodium falciparum [12] = test: Antimalarial activity against chloroquine-resistant Plasmodium falciparum FVO infected in Aotus lemurinus […] monkey assessed as reduction in parasitemia at 16 mg/kg/day, po for 3 days; assay type: functional, organism-based
Plasmodium berghei [13] = test: Antimalarial activity against Plasmodium berghei infected in mouse assessed as effect on cure rate at split dose of 80 mg/kg/day, po for 3 days; assay type: functional, organism-based
Summary of the method: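 Mice were infected ip with 10^6 P. berghei-parasitized erythrocytes. The compound was given in hydroxyethylcellulose-Tween 20 vehicle, 5 mice per group, starting on day 3 post-infection. Regimens were once-daily or split daily oral doses over 3 days, subcutaneous dosing, or dosing over 7 days. Read-outs were posttreatment parasitemia on day 6 as a fraction of controls and the number of mice cured.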

[14] = Tmax in ICR mouse at 50 mg/kg/day, po by LC/MS analysis; assay type: ADME, organism-based; parameters: route oral; details: in vivo; summary of the method: as §3
Plasmodium berghei [15] = test: Antimalarial activity against Plasmodium berghei infected in mouse assessed as parasitemia level at 160 mg/kg/day for 3 days measured on day 3 (reference value: 0.46%); assay type: functional; summary of the method: as §1
Plasmodium falciparum [16] = test: Antimicrobial activity against Plasmodium falciparum W2 at […] in presence of artemisinin; assay type: functional; summary of the method: as §4
Plasmodium berghei [17] = test: Antimalarial activity against Plasmodium berghei infected in mouse assessed as parasitemia level at 0.32 mg/kg/day for 3 days measured on day 6 (reference value: 37%); assay type: functional
Plasmodium berghei [18] = test: Antimalarial activity against Plasmodium berghei infected in mouse assessed as parasitemia level at split dose of 40 mg/kg/day, po for 3 days measured on day 6 relative to control; assay type: functional; summary of the method: as §2
[19] = Half life in ICR mouse at 50 mg/kg/day, po by LC/MS analysis; assay type: ADME, organism-based; parameters: route oral; details: in vivo; summary of the method: as §3
[20] = Selectivity index, ratio of LC50 for mouse RAW264.7 cells to IC50 for Plasmodium falciparum; details: raw264.7
Plasmodium berghei [21] = test: Antimalarial activity against Plasmodium berghei infected in mouse assessed as effect on cure rate at 52 mg/kg/day for 3 days measured on day 6 in presence of 64 mg/kg/day chloroquine; assay type: functional, organism-based; summary of the method: as §1
Plasmodium berghei [22] = test: Antimalarial activity against Plasmodium berghei infected in mouse assessed as parasitemia level at 0.32 mg/kg/day for 3 days measured on day 3 in presence of 4 mg/kg/day chloroquine (reference value: 0.46%); assay type: functional
Plasmodium berghei [23] = test: Antimalarial activity against Plasmodium berghei infected in mouse assessed as parasitemia level at 12.8 mg/kg/day for 3 days measured on day 3 in presence of 16 mg/kg/day chloroquine (reference value: 0.46%); assay type: functional; summary of the method: as §1

For `Nc1cccc(-c2csc(NC(=O)CCCCCCC(=O)NO)n2)c1`, the Activity (Mus musculus) was “Non-toxic”, the Activity (Plasmodium berghei [1]) was 0.52% and the Activity (Plasmodium berghei [2]) was “inactive”. For the same molecule, the “fold change (FC)” value (Plasmodium berghei [3]) was 0.05, the Activity (Plasmodium falciparum [4]) was “Active” and the Activity (Plasmodium berghei [5]) was “inactive”. For the same molecule, the CC50 [6] was 600 nM, the Tmax [7] was 1.3 h and the IC50 (Plasmodium falciparum [8]) was 0.6 nM. For the same molecule, the Activity (Plasmodium berghei [9]) was “inactive”, the inhibition [10] was “Dose-dependent effect” and the “fractional inhibitory concentration index (FICI)” value (Plasmodium falciparum [11]) was 2.1. For the same molecule, the inhibition (Plasmodium falciparum [12]) was “inactive”, the Activity (Plasmodium berghei [13]) was “inactive” and the Tmax [14] was 0.83 h. The Activity (Plasmodium berghei [15]) was 0.64%, the “fractional inhibitory concentration index (FICI)” value (Plasmodium falciparum [16]) was 2.1 and the Activity (Plasmodium berghei [17]) was 45%. The “fold change (FC)” value (Plasmodium berghei [18]) was 0.32, the half-life [19] was 3.5 h and the selectivity ratio [20] was 1080. For the same molecule, the Activity (Plasmodium berghei [21]) was “inactive”, the Activity (Plasmodium berghei [22]) was 0.72% and the Activity (Plasmodium berghei [23]) was 0.52%.
